Laboratory results reported in the M2OR odorant receptor database.

The compounds below were run against T1, OR10S1 (Homo sapiens) (UniProt Q8NGN2). Conditions: stereoisomer not certain.
T1 sequence (whole entry): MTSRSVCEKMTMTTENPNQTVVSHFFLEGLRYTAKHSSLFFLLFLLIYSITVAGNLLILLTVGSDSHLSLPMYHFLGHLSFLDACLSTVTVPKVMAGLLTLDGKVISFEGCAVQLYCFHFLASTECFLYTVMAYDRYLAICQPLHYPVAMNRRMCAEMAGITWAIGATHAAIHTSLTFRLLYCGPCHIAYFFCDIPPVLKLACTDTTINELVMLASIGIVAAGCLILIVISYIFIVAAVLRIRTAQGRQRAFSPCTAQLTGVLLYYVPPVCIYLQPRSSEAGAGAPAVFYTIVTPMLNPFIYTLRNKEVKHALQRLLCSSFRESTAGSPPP
Method in brief: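 Each entry records the cell line, G-protein, co-transfected protein and tags used. Methods varied with the source, often transient luciferase assays in mammalian cell lines. A receptor–molecule pair is called responsive (active) if the original authors judged its signal statistically different from baseline and non-responsive (inactive) otherwise.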

SMILES	odorant receptor agonist call
CCCCCCCCCCCCCCCCCC(=O)OCC	inactive
C=C1CCC2CC1C2(C)C (stereo unspecified)	inactive
CCCCCCCCCCCCCC(=O)OC	inactive
CCCCCCCC(=O)OC	inactive
CCCCCCCCCCCC(=O)OC	inactive
CCCCCCCCCCCCCC(=O)OCC	inactive
CCCCCCCCCCCCCCCCCC(=O)OC	inactive
CCCCCCCCCCCCCCC(=O)O	inactive
CC(O)C(=O)[O-].[H+] (stereo unspecified)	inactive
CCC(O)CC	inactive
Cc1cnc(C)cn1	inactive
CCCCCCCCCCCCCCCCCC(=O)[O-].[H+]	inactive
CCCCCCCCCCCCCC(=O)O	inactive
CCCCCCCC(=O)OCC	inactive
O=c1ccc2ccccc2o1	inactive
Cc1ccc(C(C)C)cc1	inactive
CC(C=O)Cc1ccc(C(C)(C)C)cc1 (stereo unspecified)	active
CCCO	inactive
CCCCCCCCCCCCCCCC(=O)[O-].[H+]	inactive
CCCCOCC(C)O (stereo unspecified)	inactive
CCCCCCCCCCCCCCCC(=O)OCC	inactive
CCCCCCCCCCCCCCCC(=O)OC	inactive
CCCC(=O)CC	inactive
CC(=O)O	inactive
CCCCCCCCCC(=O)OCC	inactive
CCC(=O)O	inactive
